Consider three molecules from ChEMBL document CHEMBL5154918, “Synthesis and Biological Characterization of a Series of 2-Sulfonamidebenzamides as Allosteric Modulators of MrgX1” (ACS Med Chem Lett, 2022).

By AUC is commonly meant the area under the concentration-time curve, a measure of exposure. In general, Cmax refers to the peak of the concentration-time curve. The term Emax denotes the size of the effect at its maximum, as opposed to the concentration needed. Usually Tmax stands for the time at which the peak concentration occurs. By clearance is commonly meant a measure of how efficiently the substance is removed, as volume per time. In general, half-life refers to how long it takes for the measured level to halve. A low value points to rapid decline. Usually EC50 stands for the midpoint of the concentration-response curve. The term Ki denotes a dissociation constant, usually derived from enzyme kinetics or from competition with a known ligand.

The nature of data set [1]: Volume of distribution at steady state in Sprague-Dawley rat at 0.25 mg/kg, iv bolus injection administered as cassette dose. The data set is classed as ADME, organism-based. Conditions: in vivo, read-out: Vdss. In short, it runs like this:
(§1)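 Male Sprague–Dawley rats, 5-in-1 cassette, 0.25 mg/kg IV of each test article in DMSO:PEG400:EtOH:Saline (5:48:10:37). Plasma sampled at 0.0833, 0.25, 0.5, 1, 3, 4, 8 and 24 h, plus Day 2 at 0.25 h post dose.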

The nature of data set [2]: Microsomal stability in human liver microsomes assessed as intrinsic clearance. Conditions: read-out: CLH. The data set is classed as ADME, Microsome. In short, it runs like this: (§2)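 Intrinsic clearance measured in human and mouse liver microsomes. Hepatic clearance predicted from it with the well-stirred organ CL model, binding terms excluded.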
Background: Microsomes from liver hold many membrane-bound enzymes, among them those of drug oxidation.

Data set [3] can be described thus: Ratio of drug concentration in brain to plasma in Sprague-Dawley rat at 0.25 mg/kg measured after 15 mins. The data set is classed as ADME, organism-based. Conditions: brain and plasma. A digest of the protocol:
(§3)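 Brain sampled on Day 2 at 0.25 h, with matching plasma, after a 0.25 mg/kg IV cassette dose (5-in-1) in male Sprague–Dawley rats. Vehicle was DMSO:PEG400:EtOH:Saline (5:48:10:37). Kp is total brain/plasma concentration ratio.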

A short description of data set [4]: AUC in mouse at 2 mg/kg, ip administered as discrete dose. Format: ADME, organism-based. Set-up: dose 2 mg/kg, route ip. Conditions: in vivo. A digest of the protocol:
(§4)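 Discrete (single-compound) mouse PK, dosed IP at 2 mg/kg in 10% DMSO/10% cremophor EL/30% PEG400/50% water. Plasma and brain concentrations measured; brain:plasma ratio reported.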

Data set [5] in a line: Cmax in mouse at 2 mg/kg, ip administered as discrete dose. Set-up: dose 2 mg/kg, route ip. The data set is classed as ADME, organism-based. Conditions: in vivo. In short, it runs like this:
as §4

For data set [6], the target named is T1, Mas-related G-protein coupled receptor member X1 (Homo sapiens, UniProt Q96LB2). Put plainly: Positive allosteric modulator activity at human MRGPRX1 expressed in HEK293 cells assessed as maximal efficacy at 5 uM in presence of BAM8-22 by Fluo4-dye based FLIPR assay relative to control. Format: cell-based. The note with it: filed as positive allosteric modulator.
T1 sequence (Q96LB2 whole entry): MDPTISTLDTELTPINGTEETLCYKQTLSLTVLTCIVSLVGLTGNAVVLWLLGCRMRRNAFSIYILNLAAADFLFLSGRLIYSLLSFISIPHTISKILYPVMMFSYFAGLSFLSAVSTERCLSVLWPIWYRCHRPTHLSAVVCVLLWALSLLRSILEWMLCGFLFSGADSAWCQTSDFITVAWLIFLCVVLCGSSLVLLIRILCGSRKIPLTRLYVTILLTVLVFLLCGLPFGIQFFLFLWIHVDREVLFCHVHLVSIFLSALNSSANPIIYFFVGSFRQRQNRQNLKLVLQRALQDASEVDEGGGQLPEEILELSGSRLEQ

A short description of data set [7]: Tmax in mouse at 2 mg/kg, ip administered as discrete dose. Format: ADME, organism-based. The note with it: in vivo. In short, it runs like this: as §4
Data set [8] is described as follows: Clearance in Sprague-Dawley rat at 0.25 mg/kg, iv bolus injection administered as cassette dose. The data set is classed as ADME, organism-based. Conditions: in vivo. In short, it runs like this:
as §1

Data set [9] is described as follows: Plasma protein binding in mouse assessed as unbound fraction. The note with it: read-out: PPB. Format: ADME, cell-free. In short, it runs like this: (§5)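 Equilibrium dialysis in human and mouse plasma; results expressed as […] fraction unbound.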
Data set [10] can be described thus: Drug concentration in Sprague-Dawley rat plasma at 0.25 mg/kg measured up to 48.25 hrs. Format: ADME, organism-based. In short, it runs like this: as §3
Data set [11] in a line: Drug concentration in Sprague-Dawley rat brain at 0.25 mg/kg measured up to 48.25 hrs. The data set is classed as ADME, organism-based. Conditions: read-out: Ct. A digest of the protocol:
as §3

The nature of data set [12]: Plasma protein binding in human assessed as unbound fraction. The data set is classed as ADME, cell-free. Conditions: read-out: PPB. A digest of the protocol: as §5
Data set [13] is described as follows: Ratio of drug concentration in brain to plasma in mouse at 2 mg/kg, ip administered as discrete dose. The data set is classed as ADME, organism-based. Conditions: brain and plasma, read-out: BPR. A digest of the protocol:
as §4

Data set [14] in a line: Half life in Sprague-Dawley rat at 0.25 mg/kg, iv bolus injection administered as cassette dose. The note with it: in vivo. The data set is classed as ADME, organism-based. A digest of the protocol: as §1
Data set [15] can be described thus: Microsomal stability in mouse liver microsomes assessed as intrinsic clearance. Conditions: read-out: CLH. Format: ADME, Microsome. A digest of the protocol: as §2
The target of data set [16] is T1, Mas-related G-protein coupled receptor member X1. Put plainly: Positive allosteric modulator activity at human MRGPRX1 expressed in HEK293 cells in presence of BAM8-22 by Fluo4-dye based FLIPR assay. The data set is classed as cell-based. In short, it runs like this: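 HEK293 cells expressing MrgX1. Compounds tested in the presence of 10 nM BAM8-22. Emax normalized to control compound ML382; mean ± SEM of n = 2 experiments.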

In data set [17] the target is Translocator protein (Homo sapiens, UniProt P30536). Put plainly: Binding affinity to peripheral benzodiazepine receptor (unknown origin).
Sequence of Translocator protein (P30536 whole entry): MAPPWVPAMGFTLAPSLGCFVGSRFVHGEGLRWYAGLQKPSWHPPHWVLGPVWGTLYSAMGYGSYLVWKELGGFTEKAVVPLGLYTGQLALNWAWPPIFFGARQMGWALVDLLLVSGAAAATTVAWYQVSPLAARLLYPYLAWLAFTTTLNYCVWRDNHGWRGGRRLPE
Data set [18] in a line: AUC in Sprague-Dawley rat at 0.25 mg/kg, iv bolus injection administered as cassette dose. Format: ADME, organism-based. Set-up: dose 0.25 mg/kg, route iv. The note with it: in vivo. A digest of the protocol: as §1
The nature of data set [19]: Half life in mouse at 2 mg/kg, ip administered as discrete dose. Format: ADME, organism-based. The note with it: in vivo. A digest of the protocol:
as §4

For data set [20], the target named is Histamine H1 receptor (Homo sapiens, UniProt P35367). Put plainly: Binding affinity to H1 receptor (unknown origin).
Sequence of Histamine H1 receptor (P35367 whole entry): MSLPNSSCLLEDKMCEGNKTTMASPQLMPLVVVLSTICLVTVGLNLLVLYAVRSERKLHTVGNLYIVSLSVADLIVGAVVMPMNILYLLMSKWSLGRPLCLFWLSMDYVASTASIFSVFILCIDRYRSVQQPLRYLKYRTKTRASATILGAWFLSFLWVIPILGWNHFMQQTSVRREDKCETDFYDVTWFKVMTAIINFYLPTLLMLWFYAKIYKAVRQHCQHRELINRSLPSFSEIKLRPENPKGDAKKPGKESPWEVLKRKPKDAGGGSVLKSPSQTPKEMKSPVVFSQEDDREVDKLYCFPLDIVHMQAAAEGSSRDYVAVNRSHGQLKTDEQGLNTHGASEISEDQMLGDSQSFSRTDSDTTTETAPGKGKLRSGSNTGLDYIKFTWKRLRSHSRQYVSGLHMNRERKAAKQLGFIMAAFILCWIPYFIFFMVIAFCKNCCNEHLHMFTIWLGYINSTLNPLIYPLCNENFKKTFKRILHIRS
Data set [21] concerns the target D(1B) dopamine receptor (Homo sapiens, UniProt P21918). The experiment in a line: Binding affinity to D5 receptor (unknown origin).

Sequence of D(1B) dopamine receptor (P21918 whole entry): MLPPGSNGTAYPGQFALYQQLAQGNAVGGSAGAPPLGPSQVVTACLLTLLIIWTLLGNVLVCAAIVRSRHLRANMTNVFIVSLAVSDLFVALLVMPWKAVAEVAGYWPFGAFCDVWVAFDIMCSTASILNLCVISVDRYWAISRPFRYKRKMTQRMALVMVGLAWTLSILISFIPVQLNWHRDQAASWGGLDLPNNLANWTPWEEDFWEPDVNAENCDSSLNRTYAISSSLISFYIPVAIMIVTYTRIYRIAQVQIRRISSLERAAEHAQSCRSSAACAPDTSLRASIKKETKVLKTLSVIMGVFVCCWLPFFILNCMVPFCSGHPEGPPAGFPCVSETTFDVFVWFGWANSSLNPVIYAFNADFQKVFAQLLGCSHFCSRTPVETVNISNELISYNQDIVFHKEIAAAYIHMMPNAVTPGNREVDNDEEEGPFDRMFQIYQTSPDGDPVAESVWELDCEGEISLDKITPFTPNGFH

In the case of `CCOc1ccc(F)cc1NC(=O)c1cc(F)ccc1NS(=O)(=O)C1CC1`, the Vd in [1] was determined as 0.34 L/kg. The CLint scaled in [2] stood at 59.4 mL/min/kg; in data set [15], 980 mL/min/kg. Further, in data set [3], the Kp at 0.25 h turned out to be 0.19. Further, the exposure (AUC) amounted to 426 ng·h/mL in data set [4] and 304 ng·h/mL in data set [18]. The same molecule gave a Cmax in [5] of 1280 ng/mL. In addition, the Emax in [6] came out at 127%. The Tmax in data set [7] is 10.2 min. The clearance in [8] was 14.1 mL/min/kg. In addition, the fraction unbound in [9] was 0.011; in data set [12], 0.002. Further, the concentration at 48.25 h in data set [10] turned out to be 297 ng/mL; in [11], 55.9 ng/g. In addition, in data set [13], the Kp is 0.2. The half-life in data set [14] is 24.6 min; in [19] it was 7.2 min. The EC50 in data set [16] amounted to 13 nM. The Ki in [17] amounted to 71 nM.
Regarding `CCOc1ccc(F)cc1NC(=O)c1ccccc1NS(=O)(=O)C1CC1`, the Vd in data set [1] is 0.52 L/kg. Moreover, the CLint scaled is 79.1 mL/min/kg in [2] and 1660 mL/min/kg in [15]. For the same molecule, the Kp at 0.25 h in data set [3] came out at 0.29. Also, the AUC in data set [4] was 69 ng·h/mL; in [18], 119 ng·h/mL. This molecule had a Cmax in data set [5] of 259 ng/mL. In [6], the maximal effect (Emax) came out at 82.2%. In addition, in data set [7], the time to peak (Tmax) was 10.2 min. Also, the clearance in data set [8] was determined as 36.7 mL/min/kg. In addition, the fraction unbound in data set [9] is 0.022; in data set [12], 0.004. Also, the figures for the Ki in data set [20], in data set [21] and in [17] were > 4000 nM, > 4000 nM and 271 nM, respectively. For the same molecule, the concentration at 48.25 h stood at 79.6 ng/mL in [10] and 23.6 ng/g in data set [11]. Also, the Kp in data set [13] worked out at 0.32. Further, the half-life is 28.8 min in data set [14] and 10.8 min in data set [19]. Moreover, the concentration giving a half-maximal response (EC50) in [16] came out at 14 nM.
Turning to `CCOc1ccc(F)cc1NC(=O)c1cc(C)ccc1NS(=O)(=O)C1CC1`, in data set [1], the Vd was found to be 1.2 L/kg. The CLint scaled in [2] came to 114 mL/min/kg; in data set [15], 1100 mL/min/kg. Further, in data set [3], the Kp at 0.25 h stood at 0.57. For the same molecule, the maximum response (Emax) in [6] came to 106%. The same molecule registered a clearance in [8] of 63.1 mL/min/kg. For the same molecule, the fraction unbound in data set [9] came to 0.012; in [12] it was 0.003. The molecule further gave an inhibitory constant (Ki) in [20] of 1090 nM. The concentration at 48.25 h in data set [10] stood at 61.5 ng/mL; in data set [11] it was 35.1 ng/g. The molecule further gave a half-life in data set [14] of 25.2 min. Further, the EC50 in data set [16] is 69 nM. Also, the AUC in data set [18] is 66.2 ng·h/mL.
